“And” between values parts separate entries of the source, which are not always exact repeats. Equal values may be shown once.
Experiments:
Adenosine receptor A2a = Adenosine receptor A2a (Homo sapiens, UniProt P29274); assay: Displacement of [3H]ZM-241385 from human adenosine A2A receptor expressed in CHO cells; type: cell-based
Method in brief: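 Competition binding at cloned human receptors: [3H]DPCPX for A1 and A2B, [3H]ZM241385 for A2A, [3H]NECA for A3. Screening compounds are reported as % radioligand displacement at one concentration. SEM below 10%.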

Homo sapiens = species: Homo sapiens; assay: Selectivity index, ratio for human adenosine A2A receptor to human adenosine A2B receptor
Adenosine receptor A2b = target: T1, Adenosine receptor A2b (Homo sapiens, UniProt P29275); assay: Displacement of [3H]DPCPX from human adenosine A2B receptor expressed in HEK293 cells; type: cell-based
T1 sequence (P29275 whole entry): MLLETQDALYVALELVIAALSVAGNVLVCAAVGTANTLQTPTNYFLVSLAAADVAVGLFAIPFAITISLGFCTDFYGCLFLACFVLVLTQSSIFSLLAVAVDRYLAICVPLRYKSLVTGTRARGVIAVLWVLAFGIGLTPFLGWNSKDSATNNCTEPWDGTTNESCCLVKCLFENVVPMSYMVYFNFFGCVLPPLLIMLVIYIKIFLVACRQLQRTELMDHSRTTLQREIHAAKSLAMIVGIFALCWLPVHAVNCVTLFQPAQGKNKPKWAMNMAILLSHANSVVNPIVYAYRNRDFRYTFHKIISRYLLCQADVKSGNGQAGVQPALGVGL

Chain of Adenosine receptor A2a (P29274 whole entry): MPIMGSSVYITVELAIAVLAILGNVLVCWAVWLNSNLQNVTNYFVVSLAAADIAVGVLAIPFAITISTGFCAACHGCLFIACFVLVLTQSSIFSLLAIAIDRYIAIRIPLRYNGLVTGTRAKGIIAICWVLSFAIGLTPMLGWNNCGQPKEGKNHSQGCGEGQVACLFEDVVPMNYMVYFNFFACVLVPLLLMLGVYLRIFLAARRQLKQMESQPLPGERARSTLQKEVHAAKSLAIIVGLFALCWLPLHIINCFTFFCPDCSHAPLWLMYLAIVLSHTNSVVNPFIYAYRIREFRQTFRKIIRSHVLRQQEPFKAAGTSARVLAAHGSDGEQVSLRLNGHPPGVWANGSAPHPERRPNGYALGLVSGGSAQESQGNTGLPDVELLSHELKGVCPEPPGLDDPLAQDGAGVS

CCCn1c(=O)n(C)c(=O)c2[nH]c(-c3ccc(OCC(=O)N4CCN(c5nc6ccc(Cl)cc6s5)CC4)cc3)cc21
Ki (Adenosine receptor A2a): 631 nM
Ratio (Homo sapiens): 106
Ki (Adenosine receptor A2b; read-out: Log Ki (converted)): 5.75 nM

O=C(COc1ccc(-c2cc3c([nH]2)c(=O)n(CC2CC2)c(=O)n3CC2CC2)cc1)N1CCc2ccccc2C1
Ki (Adenosine receptor A2a): 240 nM
Ratio (Homo sapiens): 25
Ki (Adenosine receptor A2b; read-out: Log Ki (converted)): 9.55 nM

CCCn1c(=O)c2[nH]c(-c3ccc(OCC(=O)N4CCN(C(c5ccccc5)c5ccccc5)CC4)cc3)cc2n(CCC)c1=O
Ki (Adenosine receptor A2a): 1580 nM
Ratio (Homo sapiens): 30.9
Ki (Adenosine receptor A2b; read-out: Log Ki (converted)): 51.3 nM

Cn1c(=O)c2[nH]c(-c3ccc(OCC(=O)N4CCN(c5ccc(F)cc5)CC4)cc3)cc2n(C)c1=O
Ki (Adenosine receptor A2a): 324 nM
Ratio (Homo sapiens): 33.8
Ki (Adenosine receptor A2b; read-out: Log Ki (converted)): 9.55 nM

CCCn1c(=O)n(C)c(=O)c2[nH]c(-c3ccc(OCC(=O)N4CCC(c5ccc(OC)cc5)CC4)cc3)cc21
Ki (Adenosine receptor A2a): 398 nM
Ratio (Homo sapiens): 43.7
Ki (Adenosine receptor A2b; read-out: Log Ki (converted)): 9.12 nM

CCCn1c(=O)c2[nH]c(-c3ccc(OCC(=O)N4CCC(O)(c5ccccc5)CC4)cc3)cc2n(CCC)c1=O
Ki (Adenosine receptor A2a): 1150 nM
Ratio (Homo sapiens): 85.1
Ki (Adenosine receptor A2b; read-out: Log Ki (converted)): 13.5 nM

COc1cc(-c2cc3c([nH]2)c(=O)n(C)c(=O)n3C)ccc1OCC(=O)N1CCc2ccccc2C1
Ki (Adenosine receptor A2a): 6760 nM
Ratio (Homo sapiens): 39
Ki (Adenosine receptor A2b; read-out: Log Ki (converted)): 170 nM

CC(Oc1ccc(-c2cc3c([nH]2)c(=O)n(C)c(=O)n3C)cc1)C(=O)N1CCN(c2ccccc2)CC1 (configuration not stated)
Ki (Adenosine receptor A2a): 355 nM
Ratio (Homo sapiens): 17.4
Ki (Adenosine receptor A2b; read-out: Log Ki (converted)): 20.4 nM

Cn1c(=O)c2[nH]c(-c3ccc(OCC(=O)N4CCN(c5nc6cc(Cl)ccc6s5)CC4)cc3)cc2n(C)c1=O
Ki (Adenosine receptor A2a): 182 nM
Ratio (Homo sapiens): 50.1
Ki (Adenosine receptor A2b; read-out: Log Ki (converted)): 3.63 nM

Cn1c(=O)c2[nH]c(-c3ccc(OCC(=O)N4CCC(O)(c5ccc(Cl)cc5)CC4)cc3)cc2n(C)c1=O
Ki (Adenosine receptor A2a): 324 nM
Ratio (Homo sapiens): 112
Ki (Adenosine receptor A2b; read-out: Log Ki (converted)): 2.88 nM

CCCn1c(=O)c2[nH]c(-c3ccc(OCC(=O)N4CCN(Cc5ccccc5)CC4)cc3)cc2n(CCC)c1=O
Ki (Adenosine receptor A2a): 257 nM
Ratio (Homo sapiens): 41.7
Ki (Adenosine receptor A2b; read-out: Log Ki (converted)): 6.17 nM

Cn1c(=O)c2[nH]c(-c3ccc(OCC(=O)N4CCN(c5ccc(Br)cc5)CC4)cc3)cc2n(C)c1=O
Ki (Adenosine receptor A2a): 115 nM
Ratio (Homo sapiens): 33.1
Ki (Adenosine receptor A2b; read-out: Log Ki (converted)): 3.47 nM

CCn1c(=O)c2[nH]c(-c3ccc(OCC(=O)N4CCN(c5ccccc5)CC4)cc3)cc2n(CC)c1=O
Ki (Adenosine receptor A2a): 692 nM
Ratio (Homo sapiens): 26.9
Ki (Adenosine receptor A2b; read-out: Log Ki (converted)): 25.7 nM

CCCn1c(=O)c2[nH]c(-c3ccc(OCC(=O)N4CCN(c5ccccc5Cl)CC4)cc3)cc2n(CCC)c1=O
Ki (Adenosine receptor A2a): 38 nM
Ratio (Homo sapiens): 5.5
Ki (Adenosine receptor A2b; read-out: Log Ki (converted)): 6.92 nM

Cn1c(=O)c2[nH]c(-c3ccc(OCC(=O)N4CCN(c5ccc(O)cc5)CC4)cc3)cc2n(C)c1=O
Ki (Adenosine receptor A2a): 617 nM
Ratio (Homo sapiens): 22
Ki (Adenosine receptor A2b; read-out: Log Ki (converted)): 27.5 nM

CCCn1c(=O)c2[nH]c(-c3ccc(OCC(=O)N4CCN(C(=O)OCc5ccccc5)CC4)cc3)cc2n(CCC)c1=O
Ki (Adenosine receptor A2a): 151 nM
Ratio (Homo sapiens): 3.9
Ki (Adenosine receptor A2b; read-out: Log Ki (converted)): 38.9 nM

COc1ccc(N2CCN(C(=O)COc3ccc(-c4cc5c([nH]4)c(=O)n(C)c(=O)n5C)cc3)CC2)cc1
Ki (Adenosine receptor A2a): 170 nM
Ratio (Homo sapiens): 12.9
Ki (Adenosine receptor A2b; read-out: Log Ki (converted)): 13.2 nM

CCCn1c(=O)n(C)c(=O)c2[nH]c(-c3ccc(OCC(=O)N4CCC(c5ccccc5)CC4)cc3)cc21
Ki (Adenosine receptor A2a): 1020 nM
Ratio (Homo sapiens): 398
Ki (Adenosine receptor A2b; read-out: Ki): 2.5 nM

Cn1c(=O)c2[nH]c(-c3ccc(OCC(=O)N4CCN(c5cccc(Cl)c5)CC4)cc3)cc2n(C)c1=O
Ki (Adenosine receptor A2a): 155 nM
Ratio (Homo sapiens): 55
Ki (Adenosine receptor A2b; read-out: Ki): 3 nM

CCCn1c(=O)c2[nH]c(-c3ccc(OC(C)C(=O)N4CCc5ccccc5C4)cc3)cc2n(CCC)c1=O (configuration not stated)
Ki (Adenosine receptor A2a): 158 nM
Ratio (Homo sapiens): 33.9
Ki (Adenosine receptor A2b; read-out: Log Ki (converted)): 4.68 nM

Cn1c(=O)c2[nH]c(-c3ccc(OCC(=O)N4CCC(c5ccccc5)CC4)cc3)cc2n(C)c1=O
Ki (Adenosine receptor A2a): 794 nM
Ratio (Homo sapiens): 64.6
Ki (Adenosine receptor A2b; read-out: Log Ki (converted)): 12.3 nM

CC(Oc1ccc(-c2cc3c([nH]2)c(=O)n(C)c(=O)n3C)cc1)C(=O)N1CCN(c2ccc(Br)cc2)CC1 (configuration not stated)
Ki (Adenosine receptor A2a): 269 nM
Ratio (Homo sapiens): 26
Ki (Adenosine receptor A2b; read-out: Log Ki (converted)): 8.13 nM

CCCn1c(=O)c2[nH]c(-c3ccc(OCC(=O)N4CCN(c5cccc(Cl)c5)CC4)cc3)cc2n(CCC)c1=O
Ki (Adenosine receptor A2a): 115 nM
Ratio (Homo sapiens): 75.9
Ki (Adenosine receptor A2b; read-out: Ki): 1.5 nM

Cn1c(=O)c2[nH]c(-c3ccc(OCC(=O)N4CCN(c5ccc(C#N)cc5)CC4)cc3)cc2n(C)c1=O
Ki (Adenosine receptor A2a): 355 nM
Ratio (Homo sapiens): 56
Ki (Adenosine receptor A2b; read-out: Log Ki (converted)): 6.31 nM

Cn1c(=O)c2[nH]c(-c3ccc(OC(C)(C)C(=O)N4CCN(c5ccccc5)CC4)cc3)cc2n(C)c1=O
Ki (Adenosine receptor A2a): 174 nM
Ratio (Homo sapiens): 5.49
Ki (Adenosine receptor A2b; read-out: Log Ki (converted)): 31.6 nM

O=C(COc1ccc(-c2cc3c([nH]2)c(=O)n(CC2CC2)c(=O)n3CC2CC2)cc1)N1CCN(c2ccccc2)CC1
Ki (Adenosine receptor A2a): 49 nM
Ratio (Homo sapiens): 4.2
Ki (Adenosine receptor A2b; read-out: Log Ki (converted)): 11.7 nM

CCCn1c(=O)n(C)c(=O)c2[nH]c(-c3ccc(OCC(=O)N4CCN(c5c(Cl)cncc5Cl)CC4)cc3)cc21
Ki (Adenosine receptor A2a): 646 nM
Ratio (Homo sapiens): 151
Ki (Adenosine receptor A2b; read-out: Log Ki (converted)): 4.27 nM

COc1cc(-c2cc3c([nH]2)c(=O)n(C)c(=O)n3C)ccc1OCC(=O)N1CCN(c2ccccc2)CC1
Ki (Adenosine receptor A2a): 1450 nM
Ratio (Homo sapiens): 25.1
Ki (Adenosine receptor A2b; read-out: Log Ki (converted)): 57.5 nM

COc1ccccc1N1CCN(C(=O)COc2ccc(-c3cc4c([nH]3)c(=O)n(C)c(=O)n4C)cc2)CC1
Ki (Adenosine receptor A2a): 2340 nM
Ratio (Homo sapiens): 45.7
Ki (Adenosine receptor A2b; read-out: Log Ki (converted)): 51.3 nM

CCCn1c(=O)c2[nH]c(-c3ccc(OC(C)C(=O)N4CCN(c5ccccc5)CC4)cc3)cc2n(CCC)c1=O (configuration not stated)
Ki (Adenosine receptor A2a): 240 nM
Ratio (Homo sapiens): 36.3
Ki (Adenosine receptor A2b; read-out: Log Ki (converted)): 6.61 nM

Cn1c(=O)c2[nH]c(-c3ccc(OCC(=O)N4CCN(c5ccc(C(F)(F)F)cc5)CC4)cc3)cc2n(C)c1=O
Ki (Adenosine receptor A2a): 132 nM
Ratio (Homo sapiens): 31.6
Ki (Adenosine receptor A2b; read-out: Log Ki (converted)): 4.17 nM

CCCn1c(=O)c2[nH]c(-c3ccc(OCC(=O)N4CCc5ccccc5C4)cc3)cc2n(CCC)c1=O
Ki (Adenosine receptor A2a): 93.3 nM
Ratio (Homo sapiens): 40.7
Ki (Adenosine receptor A2b; read-out: Log Ki (converted)): 2.29 nM

CCCn1c(=O)c2[nH]c(-c3ccc(OCC(=O)N4CCN(c5ccccc5Cl)CC4)cc3)cc2n(C)c1=O
Ki (Adenosine receptor A2a): 224 nM
Ratio (Homo sapiens): 3.2
Ki (Adenosine receptor A2b; read-out: Log Ki (converted)): 69.2 nM

CCCn1c(=O)c2[nH]c(-c3ccc(OCC(=O)N4CCN(C(=O)Oc5ccccc5)CC4)cc3)cc2n(CCC)c1=O
Ki (Adenosine receptor A2a): 155 nM
Ratio (Homo sapiens): 7.6
Ki (Adenosine receptor A2b; read-out: Log Ki (converted)): 20.4 nM

CCCn1c(=O)c2[nH]c(-c3ccc(OCC(=O)N4CCN(c5ccccc5)CC4)cc3)cc2n(CCC)c1=O
Ki (Adenosine receptor A2a): 162 nM
Ratio (Homo sapiens): 33.8
Ki (Adenosine receptor A2b; read-out: Log Ki (converted)): 4.79 nM

Cn1c(=O)c2[nH]c(-c3ccc(OCC(=O)N4CCN(c5ccc(Cl)cc5)CC4)cc3)cc2n(C)c1=O
Ki (Adenosine receptor A2a): 398 nM
Ratio (Homo sapiens): 117
Ki (Adenosine receptor A2b; read-out: Log Ki (converted)): 3.39 nM

CCCn1c(=O)n(C)c(=O)c2[nH]c(-c3ccc(OCC(=O)N4CCN(c5ccccc5)CC4)cc3)cc21
Ki (Adenosine receptor A2a): 708 nM
Ratio (Homo sapiens): 27.5
Ki (Adenosine receptor A2b; read-out: Log Ki (converted)): 25.7 nM

Cn1c(=O)c2[nH]c(-c3ccc(OCC(=O)N4CCN(Cc5ccccc5)CC4)cc3)cc2n(C)c1=O
Ki (Adenosine receptor A2a): 1550 nM
Ratio (Homo sapiens): 28.8
Ki (Adenosine receptor A2b; read-out: Log Ki (converted)): 53.7 nM

CCCn1c(=O)c2[nH]c(-c3ccc(OCC(=O)N4CCN(c5ccccc5)CC4)cc3)cc2n(C)c1=O
Ki (Adenosine receptor A2a): 316 nM
Ratio (Homo sapiens): 24
Ki (Adenosine receptor A2b; read-out: Log Ki (converted)): 13.2 nM

Cc1ccc(N2CCN(C(=O)C(C)Oc3ccc(-c4cc5c([nH]4)c(=O)n(C)c(=O)n5C)cc3)CC2)cc1 (configuration not stated)
Ki (Adenosine receptor A2a): 389 nM
Ratio (Homo sapiens): 213
Ki (Adenosine receptor A2b; read-out: Ki): 2 nM

CCCn1c(=O)n(C)c(=O)c2[nH]c(-c3ccc(OCC(=O)N4CCc5ccccc5C4)cc3)cc21
Ki (Adenosine receptor A2a): 209 nM and 1000 nM
Ki (Adenosine receptor A2b; read-out: Log Ki (converted)): 14.5 nM and 7.24 nM
